The species entered for one test is Felis catus. As to the kind of experiment: Intrinsic activity as percentage of heart rate (HR max) in cat was determined. Type of test: functional. A digest of the protocol: (§1)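 Reserpinized, bilaterally vagotomized cats, pentobarbital-anesthetized (30 mg/kg ip, then 0.1 (mg/min)/kg infusion), artificially ventilated. Heart rate was recorded by cardiotachograph from carotid pressure. Hind-leg vascular resistance was read as perfusion pressure under constant-flow autoperfusion. Test compound was infused iv into the femoral vein for 10 min at 1.0 mL/min, in five stepwise raised concentrations.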

Test [1] addresses Beta-1 adrenergic receptor (Homo sapiens) (UniProt P08588). As to the kind of experiment: Tested for agonistic effect on heart rate against beta-1 adrenergic receptor in cat. The format is functional, tissue-based. The conditions noted are these: Felis catus, target entry is the homologue from another species. An outline of the steps: as §1
For test [2] the target is unchanged. Briefly: Tested for antagonistic effect on heart rate against beta-1 adrenergic receptor in cat. As to conditions: Felis catus, target entry is the homologue from another species. Type of test: functional, tissue-based. An outline of the steps:
as §1

Test [3] deals with Beta-2 adrenergic receptor (Homo sapiens) (UniProt P07550). Briefly: Tested for agonistic effect on peripheral vascular resistance (PR) against beta-2 adrenergic receptor in cat. The format is functional. The conditions noted are these: Felis catus; target entry is the homologue from another species. An outline of the steps:
as §1

The target is the same in test [4]. As to the kind of experiment: Tested for agonistic effect on peripheral vascular resistance (PR) against beta 2 adrenergic receptor in cat. The conditions noted are these: Felis catus; target entry is the homologue from another species. Type of test: functional. An outline of the steps:
as §1

Chain of Beta-1 adrenergic receptor (Homo sapiens) (P08588 whole entry, looked up): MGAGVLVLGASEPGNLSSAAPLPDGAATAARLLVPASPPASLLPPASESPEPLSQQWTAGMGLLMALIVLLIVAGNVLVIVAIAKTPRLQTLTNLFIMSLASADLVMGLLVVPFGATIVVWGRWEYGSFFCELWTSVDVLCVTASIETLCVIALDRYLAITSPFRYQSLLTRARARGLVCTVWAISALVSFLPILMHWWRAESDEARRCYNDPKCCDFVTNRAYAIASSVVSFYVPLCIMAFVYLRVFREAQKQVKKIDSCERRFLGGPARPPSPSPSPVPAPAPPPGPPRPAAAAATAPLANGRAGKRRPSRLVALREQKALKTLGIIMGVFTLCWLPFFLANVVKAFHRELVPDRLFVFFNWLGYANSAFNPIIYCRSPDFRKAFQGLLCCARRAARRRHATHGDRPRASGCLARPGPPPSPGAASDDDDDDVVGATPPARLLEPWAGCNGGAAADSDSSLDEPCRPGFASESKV
Chain of Beta-2 adrenergic receptor (Homo sapiens) (P07550 whole entry, looked up): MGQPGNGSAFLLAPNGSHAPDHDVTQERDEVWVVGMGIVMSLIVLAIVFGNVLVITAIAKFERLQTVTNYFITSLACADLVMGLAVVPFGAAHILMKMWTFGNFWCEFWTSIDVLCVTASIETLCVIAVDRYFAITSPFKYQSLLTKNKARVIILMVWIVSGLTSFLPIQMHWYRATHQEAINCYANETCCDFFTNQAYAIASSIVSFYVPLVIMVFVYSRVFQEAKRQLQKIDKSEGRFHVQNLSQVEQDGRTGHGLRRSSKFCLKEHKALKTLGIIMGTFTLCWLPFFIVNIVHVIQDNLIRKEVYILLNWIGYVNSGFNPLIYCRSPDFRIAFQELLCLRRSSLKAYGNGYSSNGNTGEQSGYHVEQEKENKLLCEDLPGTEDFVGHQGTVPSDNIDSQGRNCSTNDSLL

Take `CC(C)NC[C@H](O)COc1ccc(O)cc1` [PRENALTEROL]: in the test filed under Felis catus, the HR was determined as 80%. The compound further gave a KA in test [1] of 0.025 µM/kg.
Consider `CC(C)NCC(O)c1cc2cc(O)ccc2o1` (stereo not given), for which the figures for the KB in test [2] and in test [3] were 0.34 µM/kg and 1.12 µM/kg, respectively. In addition, the HR in the test listed under Felis catus was 80%. The compound further showed a KA in test [1] of 0.21 µM/kg.
On to `CC(C)NCC(O)c1cc2ccc(O)cc2o1` (stereo not given), for which the KB was found to be 4.8 µM/kg in test [2] and 4.73 µM/kg in test [4]. Moreover, the HR in the test listed under Felis catus came out at 27%. In test [1], this compound gave a KA of 1.65 µM/kg.

These data come from ChEMBL document CHEMBL1121448, “Adrenergic receptor agonists. Benzofuranylethanolamines” (1980).
